According to ChEMBL document CHEMBL4819034, “Tricyclic-Carbocyclic RORγt Inverse Agonists-Discovery of BMS-986313” (J Med Chem, 2021):

Legend:
[1] = Metabolic stability in human liver microsomes assessed as parent compound remaining; type: ADME, Microsome
Method in brief: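 Test compound at 0.5 μM initial concentration incubated with human, mouse or rat liver microsomes (protein 1 mg/mL). Metabolic stability reported as percent of parent compound remaining after incubation.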

[2] = Half life in dog liver microsomes; type: ADME, Canis lupus familiaris, Microsome
Method in brief: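 Liver microsome half-life (min) measured in human, mouse, rat, dog and cyno liver microsomes.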

[3] = Permeability across apical to basolateral membrane in human Caco-2 cells; type: ADME, cell-based; details: read-out: permeability
Method in brief: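 Caco-2 monolayer permeability, apical-to-basolateral direction (Pc, nm/s). An efflux ratio is also reported.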

[4] = biological target: T1, Nuclear receptor ROR-alpha (Homo sapiens, UniProt P35398); test: Inverse agonist activity at Gal4-fused RORalpha (unknown origin)
T1 sequence (P35398 whole entry): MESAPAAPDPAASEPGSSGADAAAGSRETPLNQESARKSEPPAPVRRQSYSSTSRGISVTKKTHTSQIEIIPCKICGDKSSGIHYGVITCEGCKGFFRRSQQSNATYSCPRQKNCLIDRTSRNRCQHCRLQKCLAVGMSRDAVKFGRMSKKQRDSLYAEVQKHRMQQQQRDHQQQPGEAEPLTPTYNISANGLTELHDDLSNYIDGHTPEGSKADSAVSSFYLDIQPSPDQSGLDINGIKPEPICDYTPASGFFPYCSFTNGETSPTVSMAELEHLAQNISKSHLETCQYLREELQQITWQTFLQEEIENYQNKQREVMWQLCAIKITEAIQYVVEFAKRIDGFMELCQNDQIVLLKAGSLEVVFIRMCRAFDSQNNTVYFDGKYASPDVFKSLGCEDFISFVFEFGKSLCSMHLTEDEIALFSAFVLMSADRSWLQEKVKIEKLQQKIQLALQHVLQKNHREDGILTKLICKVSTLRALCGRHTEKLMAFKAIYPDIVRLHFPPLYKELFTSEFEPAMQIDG

[5] = biological target: T2, Oxysterols receptor LXR-beta (Homo sapiens, UniProt P55055); test: Inverse agonist activity at LXRbeta (unknown origin)
T2 sequence (P55055 whole entry): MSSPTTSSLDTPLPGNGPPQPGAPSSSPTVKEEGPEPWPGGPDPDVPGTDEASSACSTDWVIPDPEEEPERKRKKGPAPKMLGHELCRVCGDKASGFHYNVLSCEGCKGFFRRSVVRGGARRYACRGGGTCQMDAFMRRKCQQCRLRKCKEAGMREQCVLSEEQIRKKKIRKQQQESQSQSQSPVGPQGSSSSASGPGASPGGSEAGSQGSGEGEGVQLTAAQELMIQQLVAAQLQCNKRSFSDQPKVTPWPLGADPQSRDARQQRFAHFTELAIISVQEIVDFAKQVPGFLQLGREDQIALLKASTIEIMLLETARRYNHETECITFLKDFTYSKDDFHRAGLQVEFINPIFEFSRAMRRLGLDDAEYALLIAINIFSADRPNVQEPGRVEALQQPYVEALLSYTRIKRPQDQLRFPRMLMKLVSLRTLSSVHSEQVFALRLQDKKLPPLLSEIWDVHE

Cytochrome P450 2D6 = Cytochrome P450 2D6 (Homo sapiens, UniProt P10635); test: Inhibition of CYP2D6 (unknown origin); type: ADME
Sequence of Cytochrome P450 2D6 (P10635 whole entry): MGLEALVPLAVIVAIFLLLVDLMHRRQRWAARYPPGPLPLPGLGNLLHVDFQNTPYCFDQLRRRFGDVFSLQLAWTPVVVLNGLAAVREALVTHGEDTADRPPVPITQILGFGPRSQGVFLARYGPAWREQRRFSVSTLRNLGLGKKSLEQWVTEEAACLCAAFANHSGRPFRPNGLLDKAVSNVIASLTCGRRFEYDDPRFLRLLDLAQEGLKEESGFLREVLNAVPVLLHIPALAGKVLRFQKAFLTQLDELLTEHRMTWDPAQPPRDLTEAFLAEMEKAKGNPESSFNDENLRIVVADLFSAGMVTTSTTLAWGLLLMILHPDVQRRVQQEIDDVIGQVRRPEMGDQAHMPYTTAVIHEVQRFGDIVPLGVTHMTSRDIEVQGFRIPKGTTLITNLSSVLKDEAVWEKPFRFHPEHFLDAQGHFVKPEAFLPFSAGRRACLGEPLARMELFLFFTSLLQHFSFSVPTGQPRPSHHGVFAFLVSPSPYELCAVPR

Cytochrome P450 3A4 = Cytochrome P450 3A4 (Homo sapiens, UniProt P08684); test: Inhibition of CYP3A4 (unknown origin); type: ADME
Sequence of Cytochrome P450 3A4 (P08684 whole entry): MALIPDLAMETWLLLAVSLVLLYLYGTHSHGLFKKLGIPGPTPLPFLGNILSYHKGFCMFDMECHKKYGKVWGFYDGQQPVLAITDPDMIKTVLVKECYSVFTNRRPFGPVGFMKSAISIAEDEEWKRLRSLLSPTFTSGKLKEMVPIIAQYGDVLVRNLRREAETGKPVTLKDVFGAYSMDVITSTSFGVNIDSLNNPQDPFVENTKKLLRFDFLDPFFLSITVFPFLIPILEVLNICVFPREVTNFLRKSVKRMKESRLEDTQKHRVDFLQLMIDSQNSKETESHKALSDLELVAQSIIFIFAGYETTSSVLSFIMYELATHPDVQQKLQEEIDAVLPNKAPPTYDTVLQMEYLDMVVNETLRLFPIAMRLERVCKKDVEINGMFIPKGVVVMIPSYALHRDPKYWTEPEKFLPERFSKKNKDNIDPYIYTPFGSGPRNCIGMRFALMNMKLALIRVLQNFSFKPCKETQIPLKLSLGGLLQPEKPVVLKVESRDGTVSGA

Cytochrome P450 2C8 = biological target: T3, Cytochrome P450 2C8 (Homo sapiens, UniProt P10632); test: Inhibition of CYP2C8 (unknown origin); type: ADME
T3 sequence (P10632 whole entry): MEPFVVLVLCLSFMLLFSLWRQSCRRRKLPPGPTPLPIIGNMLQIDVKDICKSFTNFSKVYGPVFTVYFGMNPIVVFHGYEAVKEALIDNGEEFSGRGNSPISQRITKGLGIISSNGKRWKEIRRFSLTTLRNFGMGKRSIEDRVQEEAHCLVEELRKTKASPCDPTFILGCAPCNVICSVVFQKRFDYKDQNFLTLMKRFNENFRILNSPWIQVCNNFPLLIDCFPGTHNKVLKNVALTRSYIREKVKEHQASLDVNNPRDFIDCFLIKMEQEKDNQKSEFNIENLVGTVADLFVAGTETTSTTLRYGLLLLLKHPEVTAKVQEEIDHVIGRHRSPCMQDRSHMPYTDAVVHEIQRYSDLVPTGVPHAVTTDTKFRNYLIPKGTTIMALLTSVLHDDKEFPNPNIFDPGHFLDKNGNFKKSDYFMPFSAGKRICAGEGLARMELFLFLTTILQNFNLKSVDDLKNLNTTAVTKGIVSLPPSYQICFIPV

[6] = Clearance in dog at 1 mg/kg, iv; type: ADME, organism-based, Canis lupus familiaris; details: in vivo
Method in brief: (§1)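 Single-dose PK, IV and PO. Doses: mouse and rat 2 mg/kg IV / 4 mg/kg PO; dog and cyno 1 mg/kg IV, with 1 or 2 mg/kg PO.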

[7] = Clearance in cynomolgus monkey at 1 mg/kg, iv; type: ADME, organism-based, Macaca fascicularis; details: in vivo; method in brief: as §1
[8] = Cmax in cynomolgus monkey at 2 mg/kg, po; type: ADME, organism-based, Macaca fascicularis; design: route oral, dose 2 mg/kg; details: in vivo; method in brief: as §1
[9] = AUC (0 to 24 hrs) in cynomolgus monkey at 2 mg/kg, po; type: ADME, organism-based, Macaca fascicularis; design: time < 24 hr, route oral, dose 2 mg/kg; details: in vivo
Mus musculus [10] = test: Protection against imiquimod-induced C57BL/6 mouse model of psoriasis assessed as inhibition of skin thickening at 5 mg/kg, po BID for 7 days and measured every day for 8 days relative to control; type: functional; details: C57BL/6, po, 168 h, time 7 day
Mus musculus [11] = test: Protection against imiquimod-induced C57BL/6 mouse model of psoriasis assessed as reduction in IL-17A mRNA levels at 5 mg/kg, po BID for 7 days by RT-PCR analysis relative to control; type: functional; design: scale not given: the % may be the effect or the level left; details: time 7 day
Mus musculus [12] = test: Protection against imiquimod-induced C57BL/6 mouse model of psoriasis assessed as reduction in IL-17F mRNA levels at 10 mg/kg, po BID for 7 days by RT-PCR analysis relative to control; type: functional; design: scale not given: the % may be the effect or the level left; details: time 7 day
Mus musculus [13] = test: Protection against recombinant human IL23-induced acanthosis C57BL/6 mouse model assessed as reduction in IL-17A mRNA levels at 6 mg/kg, po BID BID for 10 days by qRT-PCR analysis relative to control; type: functional; design: scale not given: the % may be the effect or the level left; details: time 10 day
Method in brief: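 In the IL-23 ear-injection model in C57BL/6 mice with BID oral dosing, ear tissue was collected from all animals at study end on day 10. IL-17A and IL-17F mRNA expression was quantified by qPCR and compared with the placebo arm.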

Stabilty [1]: 100% | half-life [2]: 2 h | Papp A→B [3]: 10.6 ×10⁻⁶ cm/s | EC50 [4]: > 10 µM | EC50 [5]: > 5 µM | IC50 (Cytochrome P450 2D6): 20 µM | IC50 (Cytochrome P450 3A4): 11 µM | IC50 (Cytochrome P450 2C8): 12 µM | clearance [6]: 0.8 mL/min/kg | clearance [7]: 2.7 mL/min/kg | Cmax [8]: 1100 nM | AUC(0-t) at 24 h [9]: 18 µM·h
SMILES: CC(C)(O)C(=O)N[C@@H]1CC[C@@]2(S(=O)(=O)c3ccc(F)cc3)c3ccc(C(F)(C(F)(F)F)C(F)(F)F)cc3CC[C@@H]12
inhibition in vivo at 5 mg/kg (Mus musculus [10]): 13.7% | Activity (Mus musculus [11]): 75.9% | Activity (Mus musculus [12]): 89.7% | Activity (Mus musculus [13]): 64.9%
